# Measured values gathered from unrelated publications.
# Lines come from different studies, so protocols differ.
# Target: Serine/threonine-protein kinase D2 (PRKD2, Homo sapiens, UniProt Q9BZL6)
# Residues used in one study (Q9BZL6 1-878): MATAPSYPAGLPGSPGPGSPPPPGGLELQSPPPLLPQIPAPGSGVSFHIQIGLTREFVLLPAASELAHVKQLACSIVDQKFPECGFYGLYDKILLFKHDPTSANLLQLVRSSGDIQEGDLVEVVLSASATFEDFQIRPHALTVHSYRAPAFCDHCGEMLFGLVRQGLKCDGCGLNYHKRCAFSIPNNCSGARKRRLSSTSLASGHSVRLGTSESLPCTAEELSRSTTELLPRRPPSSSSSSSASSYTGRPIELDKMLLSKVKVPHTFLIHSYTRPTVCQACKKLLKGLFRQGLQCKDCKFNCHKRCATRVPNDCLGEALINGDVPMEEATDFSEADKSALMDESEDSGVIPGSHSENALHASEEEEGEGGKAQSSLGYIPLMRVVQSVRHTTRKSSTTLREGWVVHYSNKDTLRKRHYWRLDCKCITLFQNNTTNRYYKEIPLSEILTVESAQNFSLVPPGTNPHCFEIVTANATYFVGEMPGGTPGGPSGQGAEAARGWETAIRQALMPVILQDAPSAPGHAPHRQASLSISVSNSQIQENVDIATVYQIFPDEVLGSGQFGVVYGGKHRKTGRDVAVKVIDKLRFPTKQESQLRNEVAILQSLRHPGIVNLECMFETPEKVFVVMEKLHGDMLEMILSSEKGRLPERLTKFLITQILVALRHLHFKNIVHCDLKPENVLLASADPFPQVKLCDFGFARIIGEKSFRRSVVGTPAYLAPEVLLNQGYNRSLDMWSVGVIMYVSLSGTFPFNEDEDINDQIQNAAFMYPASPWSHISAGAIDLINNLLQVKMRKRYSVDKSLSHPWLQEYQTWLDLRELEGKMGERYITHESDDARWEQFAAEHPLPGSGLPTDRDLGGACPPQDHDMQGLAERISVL
SMILES,read-out,method,tested at,remaining binding [%]
O=C(c1ccc(Nc2ncc(Cl)c(-c3cc4ccccc4s3)n2)cc1)N1CCC(N2CCCC2)CC1,binding,competition with immobilised ligand,1 µM,21
CNC(=O)[C@@H]1CC[C@@H](n2c(-c3ccc4cnccc4c3)nc3ccc(C(=O)NCc4cccc(C(N)=O)c4)cc32)C1,binding,competition with immobilised ligand,1 µM,90
O=C(c1ccc(Nc2ncc(Cl)c(-c3ccc(Cl)s3)n2)cc1)N1CCC(N2CCCC2)CC1,binding,competition with immobilised ligand,1 µM,8.7
COc1cnc(Nc2cccc(S(N)(=O)=O)c2)nc1N1CCN(c2ccccc2)C(=O)C1,binding,competition with immobilised ligand,1 µM,100
FC(F)(F)Oc1cccc(-c2cnc3ccc(-c4ccncc4)nn23)c1,cell-free assay,competition with immobilised ligand,5 µM,99
CCN1CCN(Cc2ccc(C(=O)Nc3ccc(C)c(Oc4ccc5c(c4)CC(=O)N5)c3)cc2C(F)(F)F)CC1,binding,competition with immobilised ligand,1 µM,95
N#Cc1ccc(Nc2ccc3[nH]c(=O)[nH]c3c2)c(Cl)c1,cell-free assay,competition with immobilised ligand,1 µM,100
N[C@@H]1CCN(c2nccc(-c3cnn4ncccc34)n2)C1,binding,,1 µM,94
CCCCN(CCCC)C(=O)CN1C[C@@H](c2cc(OC)c3c(c2)OCO3)[C@H](C(=O)O)[C@H]1CC(C)(C)CCC,cell-free assay,competition with immobilised ligand,1 µM,90.6
Cc1cnc(Nc2ccc(C(=O)N3CCC(N4CCCC4)CC3)cc2)nc1-c1cc2ccccc2s1,binding,competition with immobilised ligand,1 µM,47
c1cnn2ncc(-c3ccnc(N4CCC45COC5)n3)c2c1,binding,,1 µM,89
CS(=O)(=O)N1CCCC(NC(=O)[C@H](CCC2CCCCC2)NC(=O)c2ccc(CNC(=O)c3cnc4ccccn34)cc2)C1 (stereo partly shown),cell-free assay,competition with immobilised ligand,0.1 µM,100
COc1ccnn2ncc(-c3ccnc(N(C)C)n3)c12,binding,,1 µM,92
COc1ccc2cc(OCC3(C(=O)O)CN(C(=O)c4ccc(F)cc4)C3)ccc2c1,cell-free assay,competition with immobilised ligand,1 µM,93
CN(c1nccc(-c2cnn3ncccc23)n1)C1CC1,binding,,1 µM,99
O=C(Nc1c[nH]nc1C(=O)NC1CCNCC1)c1cc(F)cc(F)c1,binding,competition with immobilised ligand,1 µM,100
CNCc1ccccc1-c1csc([C@@H](C)Nc2nc(C)nc3cc(OC)c(OC)cc23)c1,cell-free assay,competition with immobilised ligand,1 µM,100
C[C@@H]1CCN(c2nccc(-c3cnn4ncccc34)n2)C1,binding,,1 µM,83
O=C(NCCCC1CCCCC1)c1ccc(CNC(=O)c2cnn(-c3ccccc3)c2C(F)(F)F)cc1,cell-free assay,competition with immobilised ligand,0.1 µM,100
c1cncc(-c2cccc(Nc3nccc(NC4CCCCC4)n3)c2)c1,binding,competition with immobilised ligand,10 µM,19
O=C(Nc1cccnn1)N1CCC(=Cc2cccc(Oc3ccc(C(F)(F)F)cn3)c2)CC1,cell-free assay,competition with immobilised ligand,1 µM,94
CN(CCCC(F)(F)F)c1nccc(-c2cnn3ncccc23)n1,binding,,1 µM,99
